MIC data for 39 compounds are collected here from ChEMBL document CHEMBL2021893, “Synthesis, structure-activity relationship and in vitro anti-mycobacterial evaluation of 13-n-octylberberine derivatives” (2012).

Converted amounts (≈) assume the structure as drawn. The source made the active and inactive calls. The rule behind the calls is not given here.

In the test the test system is Mycobacterium tuberculosis. The experiment in a line: Antimycobacterial activity against drug-susceptible Mycobacterium tuberculosis H37Rv measured 24 hrs post dose by microplate alamar blue assay. It is filed as functional. Summed up: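 Two-fold serial drug dilutions in 7H9 medium in 48-well plates, with H37Rv suspension added to give 4 × 10^-4 mg/mL bacteria per well. Plates were incubated at 37 °C, and alamar blue was added at an optimal time. The read was visual at 24 h after reagent addition. MIC was taken as the lowest concentration preventing the colour change.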
A general note: The colour change of resazurin is a common sign of viable cells or microbes.
Take `CCCCCCCCc1c2[n+](cc3c(O)c(OC)ccc13)CCc1cc(O)c(O)cc1-2.[Cl-]`: it took 32 µg/mL to inhibit growth (MIC).

As to `CCCCc1c2[n+](cc3c(OC)c(OC)ccc13)CCc1cc3c(cc1-2)OCO3`, the MIC entry was “inactive”. Compound `CCCCCCCCc1c2[n+](cc3c(OC)c(OC)ccc13)CCc1cc(OC)c(OC)cc1-2.[Cl-]` had an MIC of 2 µg/mL. `CCCCCCCCc1c2[n+](cc3c(OCCC)c(OC)ccc13)CCc1cc(OCCC)c(O)cc1-2.[Cl-]`: the MIC came to 4 µg/mL. Then `CCCCCCCCc1c2[n+](cc3c(OS(=O)(=O)c4ccc(C#N)cc4)c(OC)ccc13)CCc1cc3c(cc1-2)OCO3.[Cl-]`, with 8 µg/mL; and `CCCCCCCCc1c2[n+](cc3c(OS(=O)(=O)c4ccc(C(F)(F)F)cc4)c(OC)ccc13)CCc1cc3c(cc1-2)OCO3.[Cl-]`, with 16 µg/mL. The value for `CCCCCCCCc1c2[n+](cc3c(OC)c(OC)ccc13)CCc1cc(OCCCC)c(O)cc1-2.[Cl-]` was 8 µg/mL; that for `CCCCCCCCc1c2[n+](cc3c(OC)c(OC)ccc13)CCc1cc3c(cc1-2)OCCO3.[Cl-]` was 2 µg/mL.

The compound `CCCCCCCCc1c2[n+](cc3c(OCC)c(OC)ccc13)CCc1cc(OCC)c(OCC)cc1-2.[Cl-]` had an MIC of 0.125 µg/mL. `CCCCCCCCc1c2[n+](cc3c(OCCC)c(OC)ccc13)CCc1cc3c(cc1-2)OCO3.[Cl-]` returned an MIC of 2 µg/mL. The value for `CCCc1c2[n+](cc3c(OC)c(OC)ccc13)CCc1cc3c(cc1-2)OCO3` was “inactive”. Then `CCCCCCCCc1c2[n+](cc3c(OC)c(OC)ccc13)CCc1cc(OCC)c(O)cc1-2.[Cl-]`, with 2 µg/mL; and `COc1ccc2cc3[n+](cc2c1OC)CCc1cc2c(cc1-3)OCO2`, with “inactive”; and `NNC(=O)c1ccncc1` [ISONIAZID], with 0.0625 µg/mL (≈ 0.456 µM). Regarding `CCCCCCc1c2[n+](cc3c(OC)c(OC)ccc13)CCc1cc3c(cc1-2)OCO3`, the MIC entry was “inactive”. `CCCCCCCCc1c2[n+](cc3c(OC)c(OC)ccc13)CCc1cc(OCc3ccccc3)c(O)cc1-2.[Cl-]` returned an MIC of 2 µg/mL.

In turn, `CCCCCCCCc1c2[n+](cc3c(OC)c(OC)ccc13)CCc1cc(O)c(O)cc1-2.[Cl-]` yielded an MIC of 16 µg/mL. In the case of `CCCCCCCc1c2[n+](cc3c(OC)c(OC)ccc13)CCc1cc3c(cc1-2)OCO3`, the MIC result is “inactive”. In turn, `CCCCCCCCc1c2[n+](cc3c(OC(=O)c4ccc(C)cc4)c(OC)ccc13)CCc1cc3c(cc1-2)OCO3.[Cl-]` came in with an MIC of 4 µg/mL. As to `CCCCCCCCc1c2[n+](cc3c(OC)c(OC)ccc13)CCc1cc3c(cc1-2)OCO3.[Cl-]`, the lowest concentration to inhibit growth (MIC) was 2 µg/mL.

Turning to `CCCCCCCCc1c2[n+](cc3c(OC)c(OC)ccc13)CCc1cc(OCCCC)c(OCCCC)cc1-2.[Cl-]`, 2 µg/mL was the least that counted as inhibitory (MIC). Compound `CCCCCCCCc1c2[n+](cc3c(OCc4ccccc4)c(OC)ccc13)CCc1cc(OCc3ccccc3)c(O)cc1-2.[Cl-]` returned an MIC of 0.5 µg/mL. Take `CCCCCCCCc1c2[n+](cc3c(OCc4ccccc4)c(OC)ccc13)CCc1cc3c(cc1-2)OCO3.[Cl-]`: 4 µg/mL was the least that counted as inhibitory (MIC). Then `CCCCCCCCc1c2[n+](cc3c(OCCCC)c(OC)ccc13)CCc1cc(OCCCC)c(O)cc1-2.[Cl-]`, with 8 µg/mL; and `CCCCCCCCc1c2[n+](cc3c(O)c(OC)ccc13)CCc1cc3c(cc1-2)OCO3.[Cl-]`, with 4 µg/mL; and `CCCCCCCCc1c2[n+](cc3c(OC)c(OC)ccc13)CCc1cc(OCC)c(OCC)cc1-2.[Cl-]`, with 0.5 µg/mL. In the case of `COc1ccc2c(C)c3[n+](cc2c1OC)CCc1cc2c(cc1-3)OCO2`, the MIC result was “inactive”. In turn, `CCCCCCCCc1c2[n+](cc3c(OCC)c(OC)ccc13)CCc1cc3c(cc1-2)OCO3.[Cl-]` showed an MIC of 4 µg/mL.

In the case of `CCCCCCCCc1c2[n+](cc3c(OC)c(OC)ccc13)CCc1cc(OC)c(O)cc1-2.[Cl-]`, the MIC was found to be 2 µg/mL. Compound `CCCCCCCCc1c2[n+](cc3c(OCCCC)c(OC)ccc13)CCc1cc3c(cc1-2)OCO3.[Cl-]` yielded a minimum inhibitory concentration (MIC) of 8 µg/mL. In the case of `CCCCCCCCc1c2[n+](cc3c(OC(=O)c4ccc(OC)cc4)c(OC)ccc13)CCc1cc3c(cc1-2)OCO3.[Cl-]`, the MIC is 4 µg/mL. For `CCCCCCCCc1c2[n+](cc3c(OC)c(OC)ccc13)CCc1cc(OCCC)c(O)cc1-2.[Cl-]`, the MIC was 4 µg/mL.

As to `CCCCCCCCc1c2[n+](cc3c(OCC)c(OC)ccc13)CCc1cc(OCC)c(O)cc1-2.[Cl-]`, the lowest concentration to inhibit growth (MIC) was 4 µg/mL. `CO[C@H]1/C=C/O[C@@]2(C)Oc3c(C)c(O)c4c(O)c(c(/C=N/N5CCN(C)CC5)c(O)c4c3C2=O)NC(=O)/C(C)=C\C=C\[C@H](C)[C@H](O)[C@@H](C)[C@@H](O)[C@@H](C)[C@H](OC(C)=O)[C@@H]1C` [RIFAMPIN] had an MIC of 0.0625 µg/mL (≈ 0.0759 µM). Take `CCc1c2[n+](cc3c(OC)c(OC)ccc13)CCc1cc3c(cc1-2)OCO3`: the MIC entry was “inactive”. Take `CCCCCCCCc1c2[n+](cc3c(OCc4ccccc4)c(OC)ccc13)CCc1cc(OCc3ccccc3)c(OCc3ccccc3)cc1-2.[Cl-]`: the MIC came to 8 µg/mL.

As for `CCCCCc1c2[n+](cc3c(OC)c(OC)ccc13)CCc1cc3c(cc1-2)OCO3`, the MIC entry was “inactive”. `CCCCCCCCc1c2[n+](cc3c(OC)c(OC)ccc13)CCc1cc(OCc3ccccc3)c(OCc3ccccc3)cc1-2.[Cl-]` came in with an MIC of 8 µg/mL. `CCCCCCCCc1c2[n+](cc3c(OC)c(OC)ccc13)CCc1cc(OCCC)c(OCCC)cc1-2.[Cl-]` came in with an MIC of 2 µg/mL.

The term MIC denotes the lowest concentration found to suppress growth.
